Consider 1 molecule from ChEMBL document CHEMBL2429803, “Animal toxicity of hairpin pyrrole-imidazole polyamides varies with the turn unit” (J Med Chem, 2013).

For data set [1], the system named is Mus musculus. Description: Acute toxicity in C57BL/6J mouse assessed as lesions in GI tract at 1 to 10 mg/kg, sc after 9 days. Details: dose 1-10 mg/kg, route subcutaneous. The note with it: in vivo, 216 h. The format is organism-based, Gastrointestinal tract. The method, boiled down: (§1)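 Male C57BL/6J mice, 8 weeks old, received a single sc dose (1, 3 or 10 mg/kg in 25% DMSO/saline, n = 4 per group) and were sacrificed after 9 days. Two representative animals per group were fixed in 10% formalin. Cecum, duodenum, heart, ileum, kidney, liver, lung, pancreas, spleen and stomach were examined blind by a veterinary pathologist and lesions graded mild, moderate or severe.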

In data set [2] the test system is Mus musculus. As to the kind of experiment: Acute toxicity in C57BL/6J mouse assessed as karyomegaly at 10 mg/kg, sc after 9 days. The arrangement: dose 10 mg/kg, route subcutaneous. The format is organism-based. The following applies: in vivo, 216 h. The method in brief:
as §1

Data set [3] concerns Mus musculus. As to the kind of experiment: Acute toxicity in C57BL/6J mouse assessed as lesions in pancreas at 1 to 10 mg/kg, sc after 9 days. Details: dose 1-10 mg/kg, route subcutaneous. The note with it: in vivo, 216 h. The format is organism-based. The method, boiled down:
as §1

The test system of data set [4] is Mus musculus. As to the kind of experiment: Toxicity in C57BL/6J mouse assessed as morbidity at 1 mg/kg, sc administered every 3 days for a cycle of 3 injections. The format is organism-based. The arrangement: dose 1 mg/kg, route subcutaneous. The following applies: in vivo, 72 h. The method in brief:
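Male C57BL/6J mice, 3 per group, given 1 mg/kg sc every 3 days. Weight recorded on injection days. Watched for signs of duress. Humane end point was visible duress or weight loss over 15% of starting body weight.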

Data set [5] relates to Mus musculus. As to the kind of experiment: Acute toxicity in C57BL/6J mouse assessed as lesions in lungs at 1 to 10 mg/kg, sc after 9 days. The format is organism-based. Details: dose 1-10 mg/kg, route subcutaneous. The following applies: in vivo, 216 h. The method, boiled down:
as §1

A short description of data set [6]: Metabolic stability in mouse liver microsomes after 1 hr by LC/MS/MS analysis. The format is ADME, Microsome. The note with it: read-out: Stability. The method in brief:
(§2)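 Compound incubated at 37 °C for 60 min with 1 mg/mL human or mouse liver microsomes in 100 mM KH2PO4, 3 mM MgCl2, pH 7.4, with 2 mM NADPH or without it. Stopped with ice-cold methanol, then precipitate removed. Analyzed by LC/MS/MS as % remaining versus time zero. Duplicates.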
(Liver microsomes are a subcellular fraction often used to study metabolism.)

Data set [7] relates to Mus musculus. Description: Toxicity in C57BL/6J mouse assessed as weight loss at 10 mg/kg, sc. The format is organism-based. The arrangement: dose 10 mg/kg, route subcutaneous. The following applies: in vivo. The method in brief: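 Single sc injection in 25% DMSO/saline to 8-week-old male C57BL/6J mice acclimated 3 days; groups of four receiving 1, 3 or 10 mg/kg. Weight monitored daily for 9 days, then sacrifice; euthanasia on visible duress or weight loss beyond 15% of original body weight.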

The test system of data set [8] is Mus musculus. As to the kind of experiment: Acute toxicity in C57BL/6J mouse assessed as milder tubular regeneration at 10 mg/kg, sc after 9 days. The format is organism-based. Details: dose 10 mg/kg, route subcutaneous. The note with it: in vivo, 216 h. The method in brief: as §1
The test system of data set [9] is Mus musculus. Description: Acute toxicity in C57BL/6J mouse assessed as weight loss at 10 mg/kg, sc after 9 days. The format is organism-based. The arrangement: dose 10 mg/kg, route subcutaneous. The note with it: in vivo, 216 h. The method in brief: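 Male C57BL/6J mice, 8 weeks old, were acclimated 3 days and then given a single sc injection of 1, 3 or 10 mg/kg in 25% DMSO/saline vehicle (up to 200 μL), n = 4 per group. Weight, behaviour and appearance were monitored daily for 9 days before sacrifice. The humane end point was visible duress or weight loss over 15% of the original.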

The subject of data set [10] is Mus musculus. As to the kind of experiment: Toxicity in C57BL/6J mouse assessed as mild tubular attenuation in kidney at 1 mg/kg, sc administered every 3 days for a cycle of 3 injections measured 2 days post last injection. The format is organism-based. The arrangement: dose 1 mg/kg, route subcutaneous. The following applies: in vivo, 48 h. The method in brief:
(§3)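 Male C57BL/6J mice, 8 weeks old, given 1 mg/kg sc every 3 days for three injections and sacrificed 2 days after the last one. Two mice per group fixed in 10% formalin. A veterinary pathologist, blinded, examined cecum, duodenum, heart, ileum, kidney, liver, lung, pancreas, spleen and stomach. Lesions graded mild, moderate or severe.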

The test system of data set [11] is Mus musculus. Description: Acute toxicity in C57BL/6J mouse assessed as hepatocellular necrosis and apoptosis at 3 mg/kg, sc after 9 days. The format is organism-based. Details: dose 3 mg/kg, route subcutaneous. The following applies: in vivo, 216 h. The method in brief: as §1
A short description of data set [12]: Metabolic stability in human liver microsomes after 1 hr by LC/MS/MS analysis in presence of NADPH. The format is ADME, Microsome. The note with it: read-out: Stability. The method, boiled down: as §2
Data set [13] concerns Mus musculus. Description: Acute toxicity in C57BL/6J mouse assessed as lesions in heart at 1 to 10 mg/kg, sc after 9 days. The format is organism-based. The arrangement: dose 1-10 mg/kg, route subcutaneous. The following applies: in vivo, 216 h. The method in brief: as §1
Data set [14] relates to Mus musculus. Description: Toxicity in C57BL/6J mouse assessed as weight loss at 1 mg/kg, sc administered every 3 days for a cycle of 3 injections. Details: dose 1 mg/kg, route subcutaneous. The note with it: in vivo, 72 h. The format is organism-based. The method, boiled down:
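8-week-old male C57BL/6J mice, acclimated 3 days, groups of three, dosed sc in 25% DMSO/saline vehicle once every 3 days, sacrificed 2 days after the last injection. Body weight recorded on injection days and at end point; humane end point set at visible duress or >15% loss of original body weight.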

The subject of data set [15] is Mus musculus. Description: Toxicity in C57BL/6J mouse assessed as epithelial necrosis and apoptosis in kidney at 1 mg/kg, sc administered every 3 days for a cycle of 3 injections measured 2 days post last injection. Details: dose 1 mg/kg, route subcutaneous. The format is organism-based. The following applies: in vivo, 48 h. The method in brief: as §3
For data set [16], the system named is Mus musculus. As to the kind of experiment: Acute toxicity in C57BL/6J mouse assessed as diffuse hepatocellular necrosis and apoptosis at 3 to 10 mg/kg, sc after 9 days. The note with it: in vivo, 216 h. The arrangement: dose 3-10 mg/kg, route subcutaneous. The format is organism-based. The method, boiled down:
as §1

In data set [17] the test system is Mus musculus. As to the kind of experiment: Toxicity in C57BL/6J mouse assessed as karyomegaly in kidney at 1 mg/kg, sc administered every 3 days for a cycle of 3 injections measured 2 days post last injection. The format is organism-based. Details: dose 1 mg/kg, route subcutaneous. The note with it: in vivo, 48 h. The method in brief: as §3
For data set [18], the system named is Mus musculus. Description: Toxicity in C57BL/6J mouse assessed as mild multifocal hepatocellular necrosis and apoptosis in liver at 1 mg/kg, sc administered every 3 days for a cycle of 3 injections measured 2 days post last injection. The format is organism-based. The arrangement: dose 1 mg/kg, route subcutaneous. The following applies: in vivo, 48 h. The method, boiled down: as §3

Data set [19] in a line: Metabolic stability in mouse liver microsomes after 1 hr by LC/MS/MS analysis in presence of NADPH. The format is ADME, Microsome. The following applies: read-out: Stability. The method in brief:
as §2

Data set [20] relates to Mus musculus. As to the kind of experiment: Acute toxicity in C57BL/6J mouse assessed as lesions in stomach at 1 to 10 mg/kg, sc after 9 days. The format is organism-based. The following applies: in vivo, 216 h. The arrangement: dose 1-10 mg/kg, route subcutaneous. The method in brief:
as §1

The nature of data set [21]: Metabolic stability in human liver microsomes after 1 hr by LC/MS/MS analysis. The format is ADME, Microsome. The following applies: read-out: Stability. The method, boiled down:
as §2

In data set [22] the test system is Mus musculus. As to the kind of experiment: Acute toxicity in C57BL/6J mouse at 10 mg/kg, sc after 9 days. The following applies: in vivo, 216 h. Details: dose 10 mg/kg, route subcutaneous. The format is organism-based. The method, boiled down:
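Single sc injection in male 8-week-old C57BL/6J mice (1, 3 or 10 mg/kg in 25% DMSO/saline; n = 4 per group), followed for 9 days with daily weighing, then sacrifice. Toxicity was assessed by blinded histopathology of two mice per group and by blinded serum ALT, AST, total bilirubin, BUN and creatinine from retroorbital blood of all mice.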

In the case of `CN(CCCNC(=O)c1cccc(C(=O)O)c1)CCCNC(=O)c1cc(NC(=O)c2cc(NC(=O)c3cc(NC(=O)c4nc(NC(=O)[C@H](N)CCNC(=O)c5cc(NC(=O)c6cc(NC(=O)c7cc(NC(=O)c8nccn8C)cn7C)cn6C)cn5C)cn4C)cn3C)cn2C)cn1C`, the Activity result in the data set with Mus musculus [1] is on record as “Non-toxic”; with Mus musculus [2] it was “Toxic”; in the data set on Mus musculus [3], “Non-toxic”; in the data set on Mus musculus [4] it was “Non-toxic”; in the data set with Mus musculus [5], “Non-toxic”; in the data set on Mus musculus [7], greater than 15%. Moreover, the Activity result with Mus musculus [8] was “Toxic”; with Mus musculus [9], “Toxic”; in the data set on Mus musculus [10] it was “Toxic”; in the data set on Mus musculus [11] it was “Toxic”; in the data set on Mus musculus [13], “Non-toxic”; with Mus musculus [14], “Non-toxic”. The Activity entry with Mus musculus [15] was “Toxic”; in the data set with Mus musculus [16] it was “Toxic”; in the data set with Mus musculus [17] it was “Toxic”; in the data set with Mus musculus [18], “Toxic”; in the data set with Mus musculus [20] it was “Non-toxic”; in the data set with Mus musculus [22], “Non-toxic”. Moreover, the remaining at 1 h in data set [6], in [12], in [19] and in data set [21] was greater than 90% in each case.
